Data: ChEMBL document CHEMBL1149321, “Synthesis, radiosynthesis, and biological evaluation of carbon-11 and iodine-123 labeled 2beta-carbomethoxy-3beta-[4'-((Z)-2-haloethenyl)phenyl]tropanes: candidate radioligands for in vivo imaging of the serotonin transporter” (J Med Chem, 2004)

Tests used:
Rattus norvegicus [1] = assay: Distribution of the radio labelled compound in frontal cortex of rat brain after intravenous administration in presence of reboxetine after 60 min; assay type: ADME, organism-based; conditions: in vivo, 1 h
How it was run: (§1)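 Male Sprague–Dawley rats (200–250 g) under ketamine/xylazine anaesthesia with tail-vein cannulas. Blocker or none given 15 min before ~20 μCi [123I] tracer iv in 0.2 mL 10% ethanol/saline; blocker dose 4 mg/kg.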

Rattus norvegicus [2] = assay: Distribution in occipital cortex of rat brain after intravenous administration by using [123I]ZIET after 60 min; assay type: ADME, organism-based; conditions: in vivo, 1 h
How it was run: (§2)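 Male Sprague–Dawley rats (200–250 g), fed ad libitum, given ~20 μCi radiotracer iv via tail-vein cannula in 0.2 mL 10% ethanol/saline under ketamine/xylazine im anesthesia. Killed at 5, 30, 60 or 120 min (n = 5; n = 4 at 120 min). Brain regions dissected, weighed, gamma-counted with dose standards, decay-corrected; mean %ID/g ± SE.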

Rattus norvegicus [3] = assay: Distribution in rest of rat brain after intravenous administration by using [123I]ZIET after 5 min; assay type: ADME, organism-based; conditions: in vivo; how it was run: as §2
Rattus norvegicus [4] = assay: Distribution in striatum of rat brain after intravenous administration by using [123I]ZIET after 120 min; assay type: ADME, organism-based; conditions: in vivo, 2 h; how it was run: as §2
Rattus norvegicus [5] = assay: Distribution of the radio labelled compound in blood of rat brain after intravenous administration in presence of citalopram after 60 min; assay type: ADME, organism-based; conditions: in vivo, 1 h
How it was run: (§3)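 Male Sprague–Dawley rats (200–250 g), ketamine/xylazine anesthesia, tail-vein cannula. Blocker (4 mg/kg) or nothing given 15 min before iv [123I]ZIET in 10% ethanol/saline. Killed 60 min post-tracer.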

Rattus norvegicus [6] = assay: Distribution of the radio labelled compound in brainstem of rat brain after intravenous administration in absence of blocker after 60 min; assay type: ADME, organism-based; conditions: in vivo, 1 h; how it was run: as §3
Rattus norvegicus [7] = assay: Distribution of the radio labelled compound in brainstem of rat brain after intravenous administration in presence of citalopram after 60 min; assay type: ADME, organism-based; conditions: in vivo, 1 h; how it was run: as §3
Rattus norvegicus [8] = assay: Distribution in hypothalamus of rat brain after intravenous administration by using [123I]ZIET after 5 min; assay type: ADME, organism-based; conditions: in vivo; how it was run: as §2
Rattus norvegicus [9] = assay: Distribution of the radio labelled compound in thyroid of rat brain after intravenous administration in presence of reboxetine after 60 min; assay type: ADME, organism-based, Thyroid gland; conditions: in vivo, 1 h; how it was run: as §1
Rattus norvegicus [10] = assay: Distribution in blood of rat brain after intravenous administration by using [123I]ZIET after 120 min; assay type: ADME, organism-based; conditions: in vivo, 2 h; how it was run: as §2
Rattus norvegicus [11] = assay: Distribution in blood of rat brain after intravenous administration by using [123I]ZIET after 5 min; assay type: ADME, organism-based; conditions: in vivo; how it was run: as §2
Rattus norvegicus [12] = assay: Distribution in frontal cortex of rat brain after intravenous administration by using [123I]ZIET after 120 min; assay type: ADME, organism-based; conditions: in vivo, 2 h; how it was run: as §2
Rattus norvegicus [13] = assay: Distribution in frontal cortex of rat brain after intravenous administration by using [123I]ZIET after 5 min; assay type: ADME, organism-based; conditions: in vivo; how it was run: as §2
Rattus norvegicus [14] = assay: Distribution in frontal cortex of rat brain after intravenous administration by using [123I]ZIET after 60 min; assay type: ADME, organism-based; conditions: in vivo, 1 h; how it was run: as §2
Rattus norvegicus [15] = assay: Distribution of the radio labelled compound in occipital cortex of rat brain after intravenous administration in absence of blocker after 60 min; assay type: ADME, organism-based; conditions: in vivo, 1 h; how it was run: as §1
Rattus norvegicus [16] = assay: Distribution of the radio labelled compound in rest of rat brain after intravenous administration in presence of RTI-113 after 60 min; assay type: ADME, organism-based; conditions: in vivo, 1 h; how it was run: as §1
[17] = Ratio of radioactivity in brainstem of rat brain to that of rat cerebellum after intravenous administration after 60 min; assay type: functional
How it was run: (§4)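 Male Sprague–Dawley rats (200–250 g) given ~20 μCi [123I] tracer iv in 0.2 mL 10% ethanol/saline under ketamine/xylazine; killed at 5, 30, 60, 120 min (n = 5; n = 4 at 120 min). Brain regions dissected, gamma counted, decay-corrected to %ID/g; regional uptake divided by cerebellum.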

[18] = Ratio of radioactivity in hypothalamus of rat brain to that of rat cerebellum after intravenous administration after 5 min; assay type: functional; how it was run: as §4
[19] = Ratio of radioactivity in occipital cortex of rat brain to that of rat cerebellum after intravenous administration after 120 min; assay type: functional; how it was run: as §4

Structure (SMILES): COC(=O)C1C(c2ccc(/C=C\[123I])cc2)CC2CCC1N2C (centres undefined)
- Activity (Rattus norvegicus [1]): 0.47
- Activity (Rattus norvegicus [2]): 0.63
- Activity (Rattus norvegicus [3]): 0.38
- Activity (Rattus norvegicus [4]): 0.52
- Activity (Rattus norvegicus [5]): 0.21
- Activity (Rattus norvegicus [6]): 0.33
- Activity (Rattus norvegicus [7]): 0.14
- Activity (Rattus norvegicus [8]): 0.36
- Activity (Rattus norvegicus [9]): 1.12
- Activity (Rattus norvegicus [10]): 0.38
- Activity (Rattus norvegicus [11]): 0.45
- Activity (Rattus norvegicus [12]): 0.48
- Activity (Rattus norvegicus [13]): 0.45
- Activity (Rattus norvegicus [14]): 0.71
- Activity (Rattus norvegicus [15]): 0.46
- Activity (Rattus norvegicus [16]): 0.36
- Ratio [17]: 2
- Ratio [18]: 1.1
- Ratio [19]: 3
